Bioassay records: PubChem, Broad Institute
The list is not random: actives were taken first. Their share in the collection is about 1.2%.
CAL PDZ FP-1 – blocks peptide binding to human CAL PDZ domain | Q9HD26 | purified CAL PDZ, TMR-peptide fluorescence polarization, 1 h | inhibition, % at 20 µM | 0.02% of 330,000 active | AID 504414;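 active = highest replicate inhibition of at least 40%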;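 also: plate controls were DMSO neutral control wells for no effect and unlabeled competitor peptide control wells for full effect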
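System: purified tagged CAL PDZ domain construct (CerCALP). Schedule: 1 h incubation at room temperature before polarization reading. Medium: 25 mM sodium phosphate pH 7.4, 150 mM NaCl, TCEP, IgG, Thesit. Read-out: percent inhibition from loss of millipolarization. Measured by: FP readout, S and P plane fluorescence. Probe or stimulus: fluorescent TMR peptide probe.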
CAL PDZ FP-2 – CAL PDZ (human) peptide binding inhibition | AID 602252 | inhibition, % at 24.9 µM | 0.92% of 300,000 active | purified CAL PDZ, TMR-peptide fluorescence polarization, 1 h;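 active = mean inhibition of at least 30% with at least half of replicates also reaching 30%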;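 also: 0% = DMSO neutral control and 100% = excess unlabeled competitor peptide PRC23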
ARNT TACC3 PPI – disrupts binding between human ARNT and TACC3 | Q9Y6A5 | AlphaScreen His-ARNT PAS-B/GST-TACC3 binding, luminescence; TACC3 fragment carries E629A point mutation | inhibition, % at 9.99 µM | 0.66% of 390,000 active;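 active = mean inhibition of replicates at least 50% and at least half of replicates each reaching 50%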;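 also: 0% = complete ARNT plus TACC3 wells and 100% = ARNT alone without TACC3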
ARNT Alpha ctr – AlphaScreen artifact in ARNT/TACC3 counter-screen; shares compounds with ARNT TACC3 PPI; His-ARNT PASB-GST AlphaScreen artifact counter-screen, luminescence; AC50, µM (doses to about 68 µM), without a hit: at the top dose activity change, negative = signal decrease; 50% of 1,200 active;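 active = every separate test run was called active for a drop in luminescence, with AC50 within twice the top valid dose, actives reach about 71 µM in these data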
* hit, by the source's call; [ ] = dose if it differs, or a comment.

What do the screens show for `Cc1ccc(Sc2ncnc(N)c2[N+](=O)[O-])cc1`?
CAL PDZ FP-1: 0; CAL PDZ FP-2: -2; ARNT TACC3 PPI: -4

What do the screens show for `O=S(=O)(N[C@H]1CC[C@@H](CCn2cc(-c3cccc(F)c3)nn2)O[C@@H]1CO)c1ccccc1`?
ARNT TACC3 PPI: -2

What do the screens show for `C#CCOCCOCCOCCNc1nc(N2CCN(C(=O)[C@H](CC(N)=O)n3cc([C@@H](N)CC(N)=O)nn3)CC2)nc(N2CCN(C(=O)[C@H](CC(N)=O)n3cc([C@@H](N)CC(N)=O)nn3)CC2)n1`?
CAL PDZ FP-1: -1; CAL PDZ FP-2: 1; ARNT TACC3 PPI: 46*; ARNT Alpha ctr: -7%

What do the screens show for `O=C(N/N=C/c1ccccc1F)C(=O)N1CCCCCC1`?
CAL PDZ FP-1: -1; CAL PDZ FP-2: -6; ARNT TACC3 PPI: 2

Results for O=C(C[C@H]1C[C@@H]2c3cc(NC(=O)C4CCOCC4)ccc3O[C@@H]2[C@@H](CO)O1)NCc1ccccn1 ?
ARNT TACC3 PPI: -3

How did Cc1ccc(C)c(-n2c(SCC(N)=O)nnc2-c2ccccn2)c1 do in these assays?
CAL PDZ FP-1: 0; ARNT TACC3 PPI: 57*; ARNT Alpha ctr: -26%

How did CCc1nnc(NC(=O)CSc2nncc(=O)n2N)s1 do in these assays?
CAL PDZ FP-1: -3; CAL PDZ FP-2: -2; ARNT TACC3 PPI: -6

How did CNC[C@@H]1OCCCC[C@@H](C)Oc2ccc(NC(=O)NC3CCCCC3)cc2C(=O)N([C@@H](C)CO)C[C@H]1C do in these assays?
ARNT TACC3 PPI: -10

Results for CC(C)NC(=O)Nc1ccc2c(c1)C(=O)N([C@@H](C)CO)C[C@H](C)[C@@H](CN(C)C)OCCCC[C@H](C)O2 ?
ARNT TACC3 PPI: 109*; ARNT Alpha ctr: -1%[42 µM]

Results for Oc1ccc(Cl)cc1CNc1cccc2cccnc12 ?
CAL PDZ FP-1: 1; ARNT TACC3 PPI: 65*; ARNT Alpha ctr: -31%

How did COc1ccc([C@H]2/C=C\CN(C(=O)c3ccccc3)[C@@H](C)C(=O)N2Cc2ccc(F)cc2)cc1 do in these assays?
CAL PDZ FP-1: -2; CAL PDZ FP-2: 0; ARNT TACC3 PPI: 3

How did CCCc1nnc(NS(=O)(=O)c2ccccc2)s1 do in these assays?
CAL PDZ FP-1: 1; CAL PDZ FP-2: -1; ARNT TACC3 PPI: -23

Results for CO[C@@H]1CN(C)C(=O)c2ccc(NS(=O)(=O)c3ccc(C)cc3)cc2OC[C@H](C)NC[C@@H]1C ?
ARNT TACC3 PPI: 6

Results for C/C=C/c1cnc2c(c1)C(=O)N([C@@H](C)CO)C[C@H](C)[C@@H](CN(C)S(=O)(=O)c1ccccc1F)O2 ?
ARNT TACC3 PPI: 12

How did C[C@@H]1CN([C@H](C)CO)C(=O)Cc2cc(NC(=O)c3ccncc3)ccc2O[C@@H]1CN(C)C(=O)NC1CCCCC1 do in these assays?
ARNT TACC3 PPI: -8

Results for COc1cc(NC(=O)CSc2ccc(-c3ccccn3)nn2)cc(OC)c1 ?
CAL PDZ FP-1: -5; CAL PDZ FP-2: -1; ARNT TACC3 PPI: 59*; ARNT Alpha ctr: 11µM*

What do the screens show for `C[C@H]1CCCCO[C@H](CN(C)C(=O)Nc2cccc3ccccc23)[C@@H](C)CN([C@@H](C)CO)C(=O)c2cc(NC(=O)Nc3ccc4c(c3)OCO4)ccc2O1`?
ARNT TACC3 PPI: -1

How did O=C(NCCCn1ccnc1)C(=O)NCC1OCCCN1S(=O)(=O)c1ccccc1 (stereo not given) do in these assays?
CAL PDZ FP-1: -1; CAL PDZ FP-2: 1; ARNT TACC3 PPI: 40*; ARNT Alpha ctr: -11%

How did CCOc1ccc(NC(=O)CC(NCc2ccccn2)C(=O)O)cc1 (stereo not given) do in these assays?
CAL PDZ FP-1: 0; CAL PDZ FP-2: -2; ARNT TACC3 PPI: 65*; ARNT Alpha ctr: 6.1µM*

Results for c1ccc(-c2noc(-c3ccco3)n2)nc1 ?
CAL PDZ FP-1: -2; CAL PDZ FP-2: -5

How did O=S(=O)(N[C@@H]1CC[C@@H](CCn2cc(-c3ccccn3)nn2)O[C@@H]1CO)c1cccc(F)c1 do in these assays?
ARNT TACC3 PPI: 94*; ARNT Alpha ctr: 47µM*

How did CN(C)C(=O)C[C@H]1CC[C@@H]2[C@H](COC[C@@H](O)CN2S(=O)(=O)c2ccccc2)O1 do in these assays?
ARNT TACC3 PPI: -5

What do the screens show for `COc1ccccc1C(=O)N/N=C(\C)CC(=O)Nc1ccccn1`?
CAL PDZ FP-1: -1; ARNT TACC3 PPI: 13

What do the screens show for `CO[C@@H]1CN(C)C(=O)c2ccc(NC(=O)C3CC3)cc2OC[C@@H](C)N(C)C[C@@H]1C`?
ARNT TACC3 PPI: -3

What do the screens show for `CCOC(=O)C1=CN(Cc2ccco2)S(=O)(=O)N(C)C1c1ccccc1` (stereo not given)?
CAL PDZ FP-1: 0; CAL PDZ FP-2: 0; ARNT TACC3 PPI: 3

Results for C[C@@H]1CN([C@@H](C)CO)C(=O)c2cc(NC(=O)Nc3cccc4ccccc34)ccc2O[C@@H]1CN(C)C(=O)Nc1ccc(C(F)(F)F)cc1 ?
ARNT TACC3 PPI: -1

Results for C[C@@H]1CN([C@@H](C)CO)C(=O)c2cc(NC(=O)Nc3cccc4ccccc34)ccc2O[C@H]1CN(C)Cc1ccc(C(F)(F)F)cc1 ?
ARNT TACC3 PPI: 7

What do the screens show for `O=C(C[C@@H]1CC[C@H]2[C@@H](COC[C@@H](O)CN2C(=O)c2cccnc2)O1)NCc1ccc(Cl)cc1`?
ARNT TACC3 PPI: -2

What do the screens show for `COc1cc2c(cc1OC)C(Cc1ccccc1[N+](=O)[O-])=NCC2`?
CAL PDZ FP-1: -1; CAL PDZ FP-2: -4; ARNT TACC3 PPI: 39*; ARNT Alpha ctr: -10%

How did O=S(=O)(c1ccc(F)cc1)c1nc(-c2ccco2)oc1Nc1ccccc1 do in these assays?
CAL PDZ FP-1: -3; CAL PDZ FP-2: 0; ARNT TACC3 PPI: 2

What do the screens show for `O=C(CNC(=O)C1CCCCC1)Nc1ccccc1`?
CAL PDZ FP-1: -2; CAL PDZ FP-2: -2; ARNT TACC3 PPI: -2

How did O=C(N[C@@H]1C=C[C@@H](CC(=O)N2CCOCC2)O[C@@H]1CO)c1cccc(F)c1 do in these assays?
ARNT TACC3 PPI: 13

Results for COc1ccc(S(=O)(=O)n2oc(=O)cc2-c2ccccc2)cc1 ?
CAL PDZ FP-1: -1; CAL PDZ FP-2: 4; ARNT TACC3 PPI: 15

How did CC(c1ccccc1)N1C(=O)c2cccnc2C1=O (stereo not given) do in these assays?
CAL PDZ FP-1: 0; ARNT TACC3 PPI: 9
